# Reference: ChEMBL document CHEMBL5058577, “EUbOPEN Chemogenomics Library 2 (Multiplex)” (2022)
# Tested on: Fibroblast
# Experiment: Multiplex assay against human fibroblast
# Format: toxicity, cell-based
# Outline: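 Imaging took place on a CQ1 microscope at 37°C and 5% CO2 once compound had been added to live cells stained at seeding with Hoechst33342, BioTracker Green Microtubule Cytoskeleton Dye, MitoTracker Red and Annexin V Alexa Fluor 680. CellPathfinder machine-learning gating classed cells as Hoechst high-intensity objects or normal cells, classed normal cells as having healthy, pyknosed or fragmented nuclei, and classed pyknosed cells as mitotic or apoptotic. Tubulin, mitochondrial-mass and membrane-permeability phenotypes are per cents of the healthy-nucleus cells.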
# [1] = 12 h, 1 µM, compound concentration 1 uM, replicate 1
# [2] = 12 h, 1 µM, compound concentration 1 uM, replicate 2
# [3] = 12 h, 10 µM, compound concentration 10 uM, replicate 1
# [4] = 12 h, 10 µM, compound concentration 10 uM, replicate 2
# [5] = 24 h, 1 µM, compound concentration 1 uM, replicate 1
# [6] = 24 h, 1 µM, compound concentration 1 uM, replicate 2
# [7] = 24 h, 10 µM, compound concentration 10 uM, replicate 1
# [8] = 24 h, 10 µM, compound concentration 10 uM, replicate 2
# [9] = 48 h, 1 µM, compound concentration 1 uM, replicate 1
# [10] = 48 h, 1 µM, compound concentration 1 uM, replicate 2
# [11] = 48 h, 10 µM, compound concentration 10 uM, replicate 1
# [12] = 48 h, 10 µM, compound concentration 10 uM, replicate 2
smiles,measurement,setting,value
C[C@H]1[C@H]2CC[C@H]3[C@@H]4CC=C5C[C@@H](N(C)C)CC[C@]5(C)[C@H]4CC[C@]23CN1C [CONESSINE],Population Apoptotic (%),[1],45%
same,Population Fragmented Nuclei (%),[1],15%
same,Population Healthy Nuclei (%),[1],73%
same,Population Hoechst High Intensity Objects (%),[1],1%
same,Population Membrane Permeable-Phenotype (%),[1],0%
same,Population Mitochondria Different-Phenotype (%),[1],8%
same,Population Mitotic Cells (%),[1],55%
same,Population Normal (%),[1],98%
same,Population Pyknosed Nuclei (%),[1],11%
same,Population Tubulin-Different-Phenotype (%),[1],19%
same,Total Cell Count,[1],174
same,Population Apoptotic (%),[2],29%
same,Population Fragmented Nuclei (%),[2],33%
same,Population Healthy Nuclei (%),[2],41%
same,Population Hoechst High Intensity Objects (%),[2],2%
same,Population Membrane Permeable-Phenotype (%),[2],7%
same,Population Mitochondria Different-Phenotype (%),[2],2%
same,Population Mitotic Cells (%),[2],70%
same,Population Normal (%),[2],97%
same,Population Pyknosed Nuclei (%),[2],24%
same,Population Tubulin-Different-Phenotype (%),[2],46%
same,Total Cell Count,[2],101
same,Population Apoptotic (%),[3],37%
same,Population Fragmented Nuclei (%),[3],26%
same,Population Healthy Nuclei (%),[3],60%
same,Population Hoechst High Intensity Objects (%),[3],3%
same,Population Membrane Permeable-Phenotype (%),[3],5%
same,Population Mitochondria Different-Phenotype (%),[3],10%
same,Population Mitotic Cells (%),[3],62%
same,Population Normal (%),[3],96%
same,Population Pyknosed Nuclei (%),[3],13%
same,Population Tubulin-Different-Phenotype (%),[3],32%
same,Total Cell Count,[3],189
same,Population Apoptotic (%),[4],43%
same,Population Healthy Nuclei (%),[4],45%
same,Population Membrane Permeable-Phenotype (%),[4],8%
same,Population Mitochondria Different-Phenotype (%),[4],4%
same,Population Mitotic Cells (%),[4],56%
same,Population Pyknosed Nuclei (%),[4],28%
same,Population Tubulin-Different-Phenotype (%),[4],58%
same,Total Cell Count,[4],110
same,Population Apoptotic (%),[5],43%
same,Population Fragmented Nuclei (%),[5],13%
same,Population Healthy Nuclei (%),[5],73%
same,Population Hoechst High Intensity Objects (%),[5],2%
same,Population Membrane Permeable-Phenotype (%),[5],1%
same,Population Mitochondria Different-Phenotype (%),[5],4%
same,Population Mitotic Cells (%),[5],56%
same,Population Normal (%),[5],97%
same,Population Pyknosed Nuclei (%),[5],13%
same,Population Tubulin-Different-Phenotype (%),[5],22%
same,Total Cell Count,[5],175
same,Population Apoptotic (%),[6],40%
same,Population Fragmented Nuclei (%),[6],27%
same,Population Healthy Nuclei (%),[6],48%
same,Population Hoechst High Intensity Objects (%),[6],4%
same,Population Membrane Permeable-Phenotype (%),[6],13%
same,Population Mitochondria Different-Phenotype (%),[6],6%
same,Population Mitotic Cells (%),[6],59%
same,Population Normal (%),[6],95%
same,Population Pyknosed Nuclei (%),[6],24%
same,Population Tubulin-Different-Phenotype (%),[6],61%
same,Total Cell Count,[6],95
same,Population Apoptotic (%),[7],64%
same,Population Fragmented Nuclei (%),[7],28%
same,Population Healthy Nuclei (%),[7],61%
same,Population Hoechst High Intensity Objects (%),[7],3%
same,Population Membrane Permeable-Phenotype (%),[7],1%
same,Population Mitochondria Different-Phenotype (%),[7],7%
same,Population Mitotic Cells (%),[7],35%
same,Population Normal (%),[7],96%
same,Population Pyknosed Nuclei (%),[7],9%
same,Population Tubulin-Different-Phenotype (%),[7],27%
same,Total Cell Count,[7],190
same,Population Apoptotic (%),[8],36%
same,Population Healthy Nuclei (%),[8],39%
same,Population Hoechst High Intensity Objects (%),[8],2%
same,Population Membrane Permeable-Phenotype (%),[8],7%
same,Population Mitotic Cells (%),[8],63%
same,Population Normal (%),[8],97%
same,Population Pyknosed Nuclei (%),[8],32%
same,Population Tubulin-Different-Phenotype (%),[8],60%
same,Total Cell Count,[8],106
same,Population Apoptotic (%),[9],50%
same,Population Fragmented Nuclei (%),[9],17%
same,Population Healthy Nuclei (%),[9],73%
same,Population Hoechst High Intensity Objects (%),[9],5%
same,Population Membrane Permeable-Phenotype (%),[9],0%
same,Population Mitochondria Different-Phenotype (%),[9],3%
same,Population Mitotic Cells (%),[9],50%
same,Population Normal (%),[9],94%
same,Population Pyknosed Nuclei (%),[9],9%
same,Population Tubulin-Different-Phenotype (%),[9],27%
same,Total Cell Count,[9],178
same,Population Apoptotic (%),[10],47%
same,Population Fragmented Nuclei (%),[10],37%
same,Population Healthy Nuclei (%),[10],45%
same,Population Hoechst High Intensity Objects (%),[10],0%
same,Population Membrane Permeable-Phenotype (%),[10],17%
same,Population Mitochondria Different-Phenotype (%),[10],8%
same,Population Mitotic Cells (%),[10],52%
same,Population Normal (%),[10],99%
same,Population Pyknosed Nuclei (%),[10],16%
same,Population Tubulin-Different-Phenotype (%),[10],63%
same,Total Cell Count,[10],104
same,Population Apoptotic (%),[11],66%
same,Population Fragmented Nuclei (%),[11],26%
same,Population Healthy Nuclei (%),[11],62%
same,Population Hoechst High Intensity Objects (%),[11],6%
same,Population Membrane Permeable-Phenotype (%),[11],0%
same,Population Mitochondria Different-Phenotype (%),[11],4%
same,Population Mitotic Cells (%),[11],33%
same,Population Normal (%),[11],93%
same,Population Pyknosed Nuclei (%),[11],10%
same,Population Tubulin-Different-Phenotype (%),[11],25%
same,Total Cell Count,[11],190
same,Population Apoptotic (%),[12],27%
same,Population Fragmented Nuclei (%),[12],29%
same,Population Healthy Nuclei (%),[12],48%
same,Population Hoechst High Intensity Objects (%),[12],2%
same,Population Membrane Permeable-Phenotype (%),[12],8%
same,Population Mitochondria Different-Phenotype (%),[12],6%
same,Population Mitotic Cells (%),[12],72%
same,Population Normal (%),[12],97%
same,Population Pyknosed Nuclei (%),[12],22%
same,Population Tubulin-Different-Phenotype (%),[12],62%
same,Total Cell Count,[12],102
